Experimental data from ChEMBL document CHEMBL1156940, “Modified cap group suberoylanilide hydroxamic acid histone deacetylase inhibitor derivatives reveal improved selective antileukemic activity” (J Med Chem, 2010).
Active and inactive are the calls of the source. The rule behind the calls is not given here.

Columns and labels:
SK-BR-3 = test: Antiproliferative activity against human SK-BR-3 cells after 48 hrs by cell titer-glo assay; format: functional, cell-based; conditions: SK-BR-3, 48 h
HT-29 = test: Antiproliferative activity against human HT-29 cells after 48 hrs by cell titer-glo assay; format: functional, cell-based; conditions: HT-29, 48 h
U-937 = test: Antiproliferative activity against human U937 cells after 48 hrs by cell titer-glo assay; format: functional, cell-based; conditions: U-937, 48 h
Outline: (§1)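 Cells kept in RPMI-1640 with 10% FBS at 37 °C, 5% CO2. 10^4 suspension cells were plated immediately before dosing. Compounds were added at 0.1–100 µM, final 1% DMSO, with DMSO vehicle control, and incubated 48 h. CellTiter-Glo luminescence was read. EC50 is the dose reducing luminescence to 50% of untreated cultures.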

Jurkat = test: Antiproliferative activity against human Jurkat JA16 cells after 48 hrs by cell titer-glo assay; format: functional, cell-based
HL-60 = test: Antiproliferative activity against human HL60 cells after 48 hrs by cell titer-glo assay; format: functional, cell-based; conditions: HL-60, 48 h
K562 = test: Antiproliferative activity against human K562 cells after 48 hrs by cell titer-glo assay; format: functional, cell-based; conditions: K562, 48 h; outline: as §1
[1] = Therapeutic ratio, EC50 for human PBMC to EC50 for human 937 cells; conditions: human PBMC versus human 937 cells
[2] = target: Histone deacetylase 1 (Homo sapiens) (UniProt Q13547); test: Inhibition of recombinant FLAG-tagged HDAC1 assessed as [3H]acetic acid release preincubated for 30 mins measured after 2 hrs by scintillation counting
Outline: (§2)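 FLAG-tagged HDAC1 or HDAC6 was immunopurified from stably expressing cell lines and washed in HDAC buffer (10 mM Tris-HCl pH 8.0, 10 mM NaCl, 10% glycerol). Enzyme was preincubated with inhibitor (1 µM) for 30 min at 4 °C, then given 20 000 cpm [3H]peracetylated H4 peptide for 2 h at 37 °C. The reaction was stopped with acetic acid/HCl, extracted into ethyl acetate, and released [3H]acetate counted by scintillation.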

[3] = target: T1, Protein deacetylase HDAC6 (Homo sapiens) (UniProt Q9UBN7); test: Inhibition of recombinant FLAG-tagged HDAC6 assessed as [3H]acetic acid release preincubated for 30 mins measured after 2 hrs by scintillation counting; outline: as §2
T1 sequence (whole entry): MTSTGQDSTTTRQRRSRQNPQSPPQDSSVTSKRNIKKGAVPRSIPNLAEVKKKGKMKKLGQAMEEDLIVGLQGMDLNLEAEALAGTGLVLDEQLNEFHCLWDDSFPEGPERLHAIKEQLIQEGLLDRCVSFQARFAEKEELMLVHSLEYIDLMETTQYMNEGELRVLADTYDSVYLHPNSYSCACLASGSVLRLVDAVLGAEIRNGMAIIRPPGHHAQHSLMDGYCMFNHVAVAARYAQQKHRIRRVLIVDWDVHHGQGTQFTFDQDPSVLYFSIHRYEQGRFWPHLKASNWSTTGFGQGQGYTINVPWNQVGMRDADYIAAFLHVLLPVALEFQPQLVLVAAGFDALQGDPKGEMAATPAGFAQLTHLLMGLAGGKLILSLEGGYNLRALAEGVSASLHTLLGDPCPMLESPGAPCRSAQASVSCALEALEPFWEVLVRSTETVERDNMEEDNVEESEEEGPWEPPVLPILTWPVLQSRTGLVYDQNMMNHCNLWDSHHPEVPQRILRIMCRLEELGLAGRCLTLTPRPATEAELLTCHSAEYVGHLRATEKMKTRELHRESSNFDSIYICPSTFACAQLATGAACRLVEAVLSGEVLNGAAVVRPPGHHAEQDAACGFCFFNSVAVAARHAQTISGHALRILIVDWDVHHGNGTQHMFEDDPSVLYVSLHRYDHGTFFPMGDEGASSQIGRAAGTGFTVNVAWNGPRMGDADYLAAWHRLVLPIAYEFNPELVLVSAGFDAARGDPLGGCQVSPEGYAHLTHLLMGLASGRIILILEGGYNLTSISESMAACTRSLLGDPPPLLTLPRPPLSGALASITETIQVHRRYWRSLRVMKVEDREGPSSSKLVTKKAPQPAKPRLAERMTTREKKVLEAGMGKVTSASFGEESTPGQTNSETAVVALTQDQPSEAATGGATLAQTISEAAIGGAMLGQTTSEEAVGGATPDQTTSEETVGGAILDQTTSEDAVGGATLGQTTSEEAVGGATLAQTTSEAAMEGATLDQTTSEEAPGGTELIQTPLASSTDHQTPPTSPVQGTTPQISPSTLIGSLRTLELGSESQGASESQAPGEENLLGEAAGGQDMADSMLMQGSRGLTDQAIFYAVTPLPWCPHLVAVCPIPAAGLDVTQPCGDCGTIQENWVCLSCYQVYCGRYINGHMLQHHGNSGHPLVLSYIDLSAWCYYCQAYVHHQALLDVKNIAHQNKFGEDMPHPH

Mus musculus [4] = test: Toxicity in FVB mouse assessed as mortality at 50 mg/kg, po administered 5 times per week for 2 weeks; format: organism-based; set-up: dose 50 mg/kg, route oral; conditions: in vivo, 336 h
Outline: (§3)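 8-week-old Fvb mice, SPF-housed in ventilated cages with acidified water, randomly assigned (n = 3 per group) to compound or solvent-only vehicle. Dosing was by oral gavage five times weekly for 2 weeks. Survival was monitored with body weight and blood counts during dosing, and deaths were also recorded during the month after treatment stopped.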

Mus musculus [5] = test: Toxicity in FVB mouse assessed as mortality at 50 mg/kg, po administered 5 times per week for 2 weeks measured up to 1 month; format: organism-based; set-up: dose 50 mg/kg, route oral; conditions: in vivo, 336 h; outline: as §3
Mus musculus [6] = test: Toxicity in FVB mouse assessed as effect on number of platelets at 50 mg/kg, po administered 5 times per week for 2 weeks measured during test (reference value: 454 +/- 93 10^3/mm^3); format: organism-based; set-up: dose 50 mg/kg, route oral; conditions: in vivo, 336 h
Outline: (§4)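 8-week-old FVB mice were housed specific-pathogen-free and randomly assigned, n = 3 per group. They received 50 mg/kg compound or vehicle alone by oral gavage, five times weekly for 2 weeks. Body weight and survival were monitored. Differential blood counts came from nonlethal retro-orbital bleeds before study (J-5), during study (J5) and at end point (J12). Values are means ± spread for n = 3.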

Mus musculus [7] = test: Toxicity in FVB mouse assessed as effect on number of platelets at 50 mg/kg, po administered 5 times per week for 2 weeks (reference value: 514 +/- 42.8 10^3/mm^3); format: organism-based; set-up: dose 50 mg/kg, route oral; conditions: in vivo, 336 h; outline: as §4
Mus musculus [8] = test: Toxicity in FVB mouse assessed as effect on mean platelet volume at 50 mg/kg, po administered 5 times per week for 2 weeks measured during test (reference value: 8.4 +/- 0.5 microm^3); format: organism-based; set-up: dose 50 mg/kg, route oral; conditions: in vivo, 336 h; outline: as §4
Mus musculus [9] = test: Toxicity in FVB mouse assessed as effect on mean platelet volume at 50 mg/kg, po administered 5 times per week for 2 weeks (reference value: 8.8 +/- 0.1 microm^3); format: organism-based; set-up: dose 50 mg/kg, route oral; conditions: in vivo, 336 h; outline: as §4
Mus musculus [10] = test: Toxicity in FVB mouse assessed as effect on number of RBC at 50 mg/kg, po administered 5 times per week for 2 weeks measured during test (reference value: 8.1 +/- 0.2 10^6/mm^3); format: organism-based; set-up: dose 50 mg/kg, route oral; conditions: in vivo, 336 h; outline: as §4
Mus musculus [11] = test: Toxicity in FVB mouse assessed as effect on number of RBC at 50 mg/kg, po administered 5 times per week for 2 weeks (reference value: 7.7 +/- 0.1 10^6/mm^3); format: organism-based; set-up: dose 50 mg/kg, route oral; conditions: in vivo, 336 h; outline: as §4
Mus musculus [12] = test: Toxicity in FVB mouse assessed as effect on mean cell volume of red cells at 50 mg/kg, po administered 5 times per week for 2 weeks measured during test (reference value: 43.7 +/- 0.4 microm^3); format: organism-based; set-up: dose 50 mg/kg, route oral; conditions: in vivo, 336 h; outline: as §4
Mus musculus [13] = test: Toxicity in FVB mouse assessed as effect on number of WBC at 50 mg/kg, po administered 5 times per week for 2 weeks measured during test (reference value: 9.1 +/- 0.2 10^3/mm^3); format: organism-based; set-up: dose 50 mg/kg, route oral; conditions: in vivo, 336 h; outline: as §4
Mus musculus [14] = test: Toxicity in FVB mouse assessed as effect on number of WBC at 50 mg/kg, po administered 5 times per week for 2 weeks (reference value: 9.1 +/- 0.2 10^3/mm^3); format: organism-based; set-up: dose 50 mg/kg, route oral; conditions: in vivo, 336 h; outline: as §4
Mus musculus [15] = test: Toxicity in FVB mouse assessed as effect on hematocrit at 50 mg/kg, po administered 5 times per week for 2 weeks measured during test; format: organism-based; set-up: dose 50 mg/kg, route oral; conditions: in vivo, 336 h; outline: as §4
Mus musculus [16] = test: Toxicity in FVB mouse assessed as effect on hematocrit at 50 mg/kg, po administered 5 times per week for 2 weeks; format: organism-based; set-up: dose 50 mg/kg, route oral; conditions: in vivo, 336 h; outline: as §4
Mus musculus [17] = test: Toxicity in FVB mouse assessed as effect on body weight at 50 mg/kg, po administered 5 times per week for 2 weeks measured during test; format: organism-based; set-up: dose 50 mg/kg, route oral; conditions: in vivo, 336 h; outline: as §4
Mus musculus [18] = test: Toxicity in FVB mouse assessed as effect on body weight at 50 mg/kg, po administered 5 times per week for 2 weeks; format: organism-based; set-up: dose 50 mg/kg, route oral; conditions: in vivo, 336 h; outline: as §4
Mus musculus [19] = test: Toxicity in FVB mouse assessed as effect on mean cell volume of red cells at 50 mg/kg, po administered 5 times per week for 2 weeks (reference value: 43.9 +/- 0.5 microm^3); conditions: in vivo, 336 h

Histone deacetylase 1 (Homo sapiens), sequence (Q13547 whole entry): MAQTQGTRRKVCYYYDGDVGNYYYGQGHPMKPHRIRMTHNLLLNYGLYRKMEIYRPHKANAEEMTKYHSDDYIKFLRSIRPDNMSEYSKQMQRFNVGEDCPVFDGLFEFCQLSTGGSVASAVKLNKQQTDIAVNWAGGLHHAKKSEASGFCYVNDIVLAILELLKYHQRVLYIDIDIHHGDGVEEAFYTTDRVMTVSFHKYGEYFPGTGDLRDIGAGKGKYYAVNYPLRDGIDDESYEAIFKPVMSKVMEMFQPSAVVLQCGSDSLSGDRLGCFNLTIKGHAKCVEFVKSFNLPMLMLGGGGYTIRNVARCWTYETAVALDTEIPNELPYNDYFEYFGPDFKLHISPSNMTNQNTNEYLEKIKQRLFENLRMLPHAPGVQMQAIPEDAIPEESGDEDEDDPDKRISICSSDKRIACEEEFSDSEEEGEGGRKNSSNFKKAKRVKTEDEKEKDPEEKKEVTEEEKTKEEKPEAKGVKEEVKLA

Row | SMILES | EC50 (SK-BR-3) | EC50 (HT-29) | EC50 (U-937) | EC50 (Jurkat) | EC50 (HL-60) | EC50 (K562) | selectivity ratio [1] | Activity [2] | Activity [3] | Activity (Mus musculus [4]) | Activity (Mus musculus [5]) | Activity (Mus musculus [6]) | Activity (Mus musculus [7]) | Activity (Mus musculus [8]) | Activity (Mus musculus [9]) | Activity (Mus musculus [10]) | Activity (Mus musculus [11]) | Activity (Mus musculus [12]) | Activity (Mus musculus [13]) | Activity (Mus musculus [14]) | also measured
1 | O=C(CCCCCCC(=O)Nc1cc2ccc3cccc4ccc(c1)c2c34)NO | 1200 nM | 1400 nM | 300 nM | 180 nM | 350 nM | 800 nM | 15 | Active | Active | – | – | – | – | – | – | – | – | – | – | – | –
2 | O=C(CCCCCCC(=O)Nc1ccccc1)NO [VORINOSTAT] | – | – | 820 nM | – | – | 2200 nM | – | – | – | Non-toxic | Non-toxic | 617 10^3/mm3 | 538 10^3/mm3 | 7.7 um3 | 8.4 um3 | 8.3 10^6/mm3 | 7.6 10^6/mm3 | 44.1 um3 | 5.9 10^3/mm3 | 8.3 10^3/mm3 | Activity (Mus musculus [15]): 36.5%; Activity (Mus musculus [16]): 33.7%; Activity (Mus musculus [17]): 94.9%; Activity (Mus musculus [18]): 96.2%; Activity (Mus musculus [19]): 44.5 um3
3 | O=C(CCCCCCC(=O)Nc1ccc(I)cc1)NO | 1100 nM | 950 nM | 120 nM | 240 nM | 850 nM | 1300 nM | 30 | Active | Active | Non-toxic | Non-toxic | 478.3 10^3/mm3 | 537 10^3/mm3 | 8.6 um3 | 8.7 um3 | 8.02 10^6/mm3 | 6.9 10^6/mm3 | 43.9 um3 | 7.5 10^3/mm3 | 7.5 10^3/mm3 | Activity (Mus musculus [15]): 35.2%; Activity (Mus musculus [16]): 30.2%; Activity (Mus musculus [17]): 99.7%; Activity (Mus musculus [18]): 97.8%; Activity (Mus musculus [19]): 43.7 um3
